Test results from ChEMBL document CHEMBL1132256, “Structure-activity relationships for substituted bis(acridine-4-carboxamides): a new class of anticancer agents” (J Med Chem, 1999).

Assays:
HCT-116 = assay: inhibitory activity against colon HCT116 cell line.; assay type: functional; settings: Homo sapiens
Method in brief: (§1)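 Tested in the NCI human cell line panel. GI50 = drug concentration (nM) giving growth inhibition to 50% of controls; values below 10 nM were taken as 10 nM in calculations.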

[1] = test system: Lewis lung carcinoma cell line; assay: Inhibitory activity of tested against Murine Lewis lung carcinoma; assay type: functional, cell-based; settings: Mus musculus
Method in brief: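 Lewis lung carcinoma (LLTC) cells at 10^3 cells/well, 4-day continuous drug exposure, growth read by sulforhodamine assay. IC50 (nM) = concentration giving 50% of control cell number. Duplicate independent assays, CV ca. 25%.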

Jurkat [2] = assay: Ratio of inhibitory activity against amsacrine resistant jurkat cells to inhibitory activity against wild type human jurkat cells; assay type: functional
Method in brief: (§2)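 Wild-type Jurkat (JLC) and its amsacrine-resistant (JLA) or doxorubicin-resistant (JLD) sublines each seeded at 3.75 × 10^3 cells/well, 4 days with drug, sulforhodamine read-out. IC50 (nM) for 50% of control cell number; ratio = resistant-line IC50 divided by JLC IC50. Duplicate assays, CV ca. 25%.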

HT-29 = assay: inhibitory activity against colon HT-29 cell line.; assay type: functional; settings: Homo sapiens; method in brief: as §1
MCF7 = assay: inhibitory activity against multi drug resistant MCF cell line.; assay type: functional; settings: Homo sapiens, in the assay text read “MCF7 cell line” for “multi drug resistant MCF cell line”; method in brief: as §1
SK-OV-3 = assay: inhibitory activity against ovarian carcinoma SKOV3 cell line.; assay type: functional; settings: Homo sapiens; method in brief: as §1
CAKI-1 = assay: inhibitory activity against renal tumor […] cell line.; assay type: functional; settings: Homo sapiens; method in brief: as §1
Jurkat [3] = assay: Concentration required to inhibit 50% growth of human Jurkat cells; assay type: functional, cell-based
Method in brief: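 Jurkat leukemia (JLC) cells seeded at 3.75 × 10^3 cells/well and exposed to drug for 4 days; growth measured by sulforhodamine assay. IC50 = drug concentration (nM) reducing cell number to 50% of control cultures. Independent assays in duplicate, coefficients of variation ca. 25%.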

NCI/ADR-RES = assay: inhibitory activity against multi drug resistant NCI/ADR cell line.; assay type: functional; settings: Homo sapiens; method in brief: as §1
Jurkat [4] = assay: Ratio of inhibitory activity against doxorubicin resistant jurkat cells to inhibitory activity against wild type human jurkat cells; assay type: functional; method in brief: as §2
P388 = assay: Inhibitory activity against Murine […]; assay type: functional, cell-based; settings: Mus musculus
Method in brief: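 Murine P388 leukemia cells seeded at 4.5 × 10^3 cells/well, cultured 3 days with drug; growth measured by [3H]TdR uptake. IC50 = drug concentration (nM) reducing cell number to 50% of controls. Independent assays in duplicate, CV ca. 25%.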

Structure (SMILES) | GI50 (HCT-116) | IC50 [1] | Ratio (Jurkat [2]) | GI50 (HT-29) | GI50 (MCF7) | GI50 (SK-OV-3) | GI50 (CAKI-1) | IC50 (Jurkat [3]) | GI50 (NCI/ADR-RES) | Ratio (Jurkat [4]) | IC50 (P388)
CN(CCCNC(=O)c1cccc2cc3ccccc3nc12)CCCNC(=O)c1cccc2cc3ccccc3nc12 | < 10 nM | 30 nM | 0.7 | < 10 nM | 24 nM | 8570 nM | 14 nM | 110 nM | 408 nM | 0.8 | 130 nM
CN(CCCNC(=O)c1cccc2cc3cccc(-c4ccccc4)c3nc12)CCCNC(=O)c1cccc2cc3cccc(-c4ccccc4)c3nc12 | 5060 nM | 1080 nM | 0.5 | 1620 nM | 1020 nM | 12000 nM | 12000 nM | 2540 nM | 1790 nM | 0.8 | 1230 nM
CC(C)c1cccc2cc3cccc(C(=O)NCCCN(C)CCCNC(=O)c4cccc5cc6cccc(C(C)C)c6nc45)c3nc12 |  | 1050 nM | 0.9 |  |  |  |  | 2080 nM |  | 1.1 | 2760 nM
COc1cc(NS(C)(=O)=O)ccc1Nc1c2ccccc2nc2ccccc12 [AMSACRINE] |  | 12 nM | 85 |  |  |  |  |  |  | 74 | 
CN(CCCNC(=O)c1cccc2cc3cccc(Br)c3nc12)CCCNC(=O)c1cccc2cc3cccc(Br)c3nc12 | < 10 nM | 6 nM | 0.4 | < 10 nM | 13 nM | 166 nM | < 10 nM | 24 nM | 110 nM | 0.9 | 15 nM
CC(C)c1ccc2nc3c(C(=O)NCCCN(C)CCCNC(=O)c4cccc5cc6cc(C(C)C)ccc6nc45)cccc3cc2c1 |  | 2080 nM | 1.1 |  |  |  |  | 2080 nM |  | 1.1 | 1450 nM
CN(CCCNC(=O)c1cccc2cc3ccc(Br)cc3nc12)CCCNC(=O)c1cccc2cc3ccc(Br)cc3nc12 |  | 18 nM | 0.6 |  |  |  |  | 58 nM |  | 0.9 | 49 nM
CN(CCCNC(=O)c1c(Cl)ccc2cc3ccccc3nc12)CCCNC(=O)c1c(Cl)ccc2cc3ccccc3nc12 | 171 nM | 2980 nM | 0.9 | 727 nM | 488 nM | 8380 nM | 4580 nM | 900 nM | 37000 nM | 1.2 | > 200000 nM
CN(CCCNC(=O)c1cccc2cc3ccc(Cl)cc3nc12)CCCNC(=O)c1cccc2cc3ccc(Cl)cc3nc12 | < 10 nM | 13 nM | 0.5 | < 10 nM | 13 nM | 11000 nM | < 10 nM | 51 nM | 274 nM | 0.9 | 66 nM
Cc1ccc(C(=O)NCCCN(C)CCCNC(=O)c2ccc(C)c3cc4ccccc4nc23)c2nc3ccccc3cc12 | < 10 nM | 14 nM | 0.6 | < 10 nM | 54 nM | 1170 nM | 42 nM | 41 nM | 77 nM | 1 | 170 nM
Cc1cc(C)c2nc3c(C(=O)NCCCN(C)CCCNC(=O)c4cccc5cc6cc(C)cc(C)c6nc45)cccc3cc2c1 |  | 20 nM | 0.5 |  |  |  |  | 105 nM |  | 0.8 | 210 nM
Cc1ccc(C)c2nc3c(C(=O)NCCCN(C)CCCNC(=O)c4cccc5cc6c(C)ccc(C)c6nc45)cccc3cc12 | < 10 nM | 3.2 nM | 0.4 | < 10 nM | < 10 nM | 320 nM | < 10 nM | 11 nM | 172 nM | 0.7 | 24 nM
COc1cccc2cc3cccc(C(=O)NCCCN(C)CCCNC(=O)c4cccc5cc6cccc(OC)c6nc45)c3nc12 | 330 nM | 170 nM | 0.5 | 103 nM | 394 nM | 12000 nM | 1490 nM | 345 nM | 1390 nM | 0.8 | 430 nM
Cc1cccc2cc3c(Cl)ccc(C(=O)NCCCN(C)CCCNC(=O)c4ccc(Cl)c5cc6cccc(C)c6nc45)c3nc12 |  | 6 nM | 0.3 |  |  |  |  | 12 nM |  | 0.6 | 48 nM
CN(CCCNC(=O)c1cccc2cc3cc(Cl)ccc3nc12)CCCNC(=O)c1cccc2cc3cc(Cl)ccc3nc12 |  | 46 nM | 0.8 |  |  |  |  | 136 nM |  | 0.9 | 170 nM
CCc1ccc2nc3c(C(=O)NCCCN(C)CCCNC(=O)c4cccc5cc6cc(CC)ccc6nc45)cccc3cc2c1 |  | 770 nM | 0.9 |  |  |  |  | 1640 nM |  | 1.4 | 1080 nM

Structure (SMILES) | GI50 (HCT-116) | IC50 [1] | Ratio (Jurkat [2]) | GI50 (HT-29) | GI50 (MCF7) | GI50 (SK-OV-3) | GI50 (CAKI-1) | IC50 (Jurkat [3]) | GI50 (NCI/ADR-RES) | Ratio (Jurkat [4]) | IC50 (P388)
CN(CCCNC(=O)c1cccc2cc3cc(C(C)(C)C)ccc3nc12)CCCNC(=O)c1cccc2cc3cc(C(C)(C)C)ccc3nc12 |  | 1400 nM | 1.1 |  |  |  |  | 1070 nM |  | 1.1 | 1760 nM
CN(CCCNC(=O)c1cccc2cc3ccc(F)cc3nc12)CCCNC(=O)c1cccc2cc3ccc(F)cc3nc12 |  | 20 nM | 0.6 |  |  |  |  | 52 nM |  | 0.9 | 24 nM
COc1cccc2c1C(=O)c1c(O)c3c(c(O)c1C2=O)C[C@@](O)(C(=O)CO)C[C@@H]3O[C@H]1C[C@H](N)[C@H](O)[C@H](C)O1 [DOXORUBICIN] |  | 22 nM | 4.4 |  |  |  |  |  |  | 13 | 31 nM
CN(CCCNC(=O)c1cccc2cc3cc(Br)ccc3nc12)CCCNC(=O)c1cccc2cc3cc(Br)ccc3nc12 |  | 35 nM | 0.7 |  |  |  |  | 226 nM |  | 0.9 | 225 nM
Cc1ccc(Cl)c2cc3cccc(C(=O)NCCCN(C)CCCNC(=O)c4cccc5cc6c(Cl)ccc(C)c6nc45)c3nc12 |  | 8.8 nM | 0.5 |  |  |  |  | 20 nM |  | 0.7 | 41 nM
CN(CCCNC(=O)c1cccc2cc3cccc(N(C)C)c3nc12)CCCNC(=O)c1cccc2cc3cccc(N(C)C)c3nc12 |  | 670 nM | 0.7 |  |  |  |  | 180 nM |  | 0.9 | 2130 nM
CN(CCCNC(=O)c1cccc2cc3cc(N(C)C)ccc3nc12)CCCNC(=O)c1cccc2cc3cc(N(C)C)ccc3nc12 |  | 183 nM | 1 |  |  |  |  | 760 nM |  | 0.9 | 970 nM
Cc1ccc(C(=O)NCCCN(C)CCCNC(=O)c2ccc(C)c3cc4cccc(C)c4nc23)c2nc3c(C)cccc3cc12 |  | 1.4 nM | 0.3 |  |  |  |  | 3.9 nM |  | 0.7 | 21 nM
COc1ccc2cc3cccc(C(=O)NCCCN(C)CCCNC(=O)c4cccc5cc6ccc(OC)cc6nc45)c3nc2c1 |  | 20 nM | 0.5 |  |  |  |  | 51 nM |  | 0.8 | 76 nM
CN(CCCNC(=O)c1cccc2cc3ccc(C(F)(F)F)cc3nc12)CCCNC(=O)c1cccc2cc3ccc(C(F)(F)F)cc3nc12 |  | 160 nM | 0.6 |  |  |  |  | 355 nM |  | 1.1 | 9600 nM
CN(CCCNC(=O)c1cccc2cc3ccc(N(C)C)cc3nc12)CCCNC(=O)c1cccc2cc3ccc(N(C)C)cc3nc12 |  | 320 nM | 0.3 |  |  |  |  | 225 nM |  | 0.6 | 760 nM
CN(CCCNC(=O)c1cc(Cl)cc2cc3ccccc3nc12)CCCNC(=O)c1cc(Cl)cc2cc3ccccc3nc12 |  | 5.9 nM | 0.7 |  |  |  |  | 46 nM |  | 0.9 | 113 nM
CN(CCCNC(=O)c1ccc(Cl)c2cc3ccccc3nc12)CCCNC(=O)c1ccc(Cl)c2cc3ccccc3nc12 |  | 42 nM | 0.6 |  |  |  |  | 127 nM |  | 1 | 400 nM
CN(CCCNC(=O)c1cccc2cc3cc(F)ccc3nc12)CCCNC(=O)c1cccc2cc3cc(F)ccc3nc12 |  | 32 nM | 0.6 |  |  |  |  | 96 nM |  | 0.8 | 140 nM
CN(CCCNC(=O)c1cccc2cc3cc(-c4ccccc4)ccc3nc12)CCCNC(=O)c1cccc2cc3cc(-c4ccccc4)ccc3nc12 |  | 610 nM | 1 |  |  |  |  | 1020 nM |  | 1.1 | 710 nM
COc1ccc2nc3c(C(=O)NCCCN(C)CCCNC(=O)c4cccc5cc6cc(OC)ccc6nc45)cccc3cc2c1 |  | 20 nM | 0.7 |  |  |  |  | 147 nM |  | 1.1 | 132 nM
